Test [1] deals with Delta-type opioid receptor (Rattus norvegicus, UniProt P33533). The test can be described thus: Displacement of [3H]deltorphin2 from delta opioid receptor in rat brain membrane. It counts as cell membranes. For orientation: In a radioligand displacement assay an active substance lowers the binding of a labelled ligand.
The target in another test is Mu-type opioid receptor (Rattus norvegicus, UniProt P33535). The test can be described thus: Displacement of [3H]DAGO from mu opioid receptor in rat brain membrane. It counts as cell membranes.
Sequence of Mu-type opioid receptor (P33535 whole entry): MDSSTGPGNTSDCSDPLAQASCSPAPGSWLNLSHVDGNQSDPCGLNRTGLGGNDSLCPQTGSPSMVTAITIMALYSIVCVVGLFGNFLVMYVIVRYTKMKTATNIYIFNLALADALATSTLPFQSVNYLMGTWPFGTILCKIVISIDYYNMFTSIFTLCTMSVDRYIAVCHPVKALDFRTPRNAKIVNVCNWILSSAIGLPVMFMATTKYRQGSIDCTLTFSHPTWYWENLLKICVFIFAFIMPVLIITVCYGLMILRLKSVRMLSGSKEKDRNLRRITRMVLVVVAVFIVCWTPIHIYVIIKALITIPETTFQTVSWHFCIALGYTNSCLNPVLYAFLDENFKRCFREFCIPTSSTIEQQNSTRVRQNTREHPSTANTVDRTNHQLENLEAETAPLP
Test [2] deals with Opioid receptors; mu & delta (Rattus norvegicus) (UniProt P33533+P33535). Briefly: Selectivity for rat mu opioid receptor over rat delta opioid. Type of test: protein assay. In short, it runs like this: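 Ratio of IC50 values from [3H]deltorphin II (delta) and [3H]DAGO (mu) displacement on rat brain membranes. Each used 0.25 nM tracer, 60 min incubation at room temperature in Tris-HCl pH 7.55 with 0.1% BSA and bacitracin, and filtration with scintillation counting.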
Sequence of Opioid receptors; mu & delta (Rattus norvegicus) (P33533 whole entry, looked up): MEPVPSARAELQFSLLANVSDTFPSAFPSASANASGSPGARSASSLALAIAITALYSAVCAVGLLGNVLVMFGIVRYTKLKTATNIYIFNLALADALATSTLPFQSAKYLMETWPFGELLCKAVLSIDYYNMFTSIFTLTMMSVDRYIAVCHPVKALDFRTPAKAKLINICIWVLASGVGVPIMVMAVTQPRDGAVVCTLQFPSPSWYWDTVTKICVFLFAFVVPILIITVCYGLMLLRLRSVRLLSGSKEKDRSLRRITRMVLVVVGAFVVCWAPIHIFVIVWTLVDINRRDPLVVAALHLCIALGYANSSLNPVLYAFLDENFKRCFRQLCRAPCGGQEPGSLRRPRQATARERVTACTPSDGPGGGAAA
Sequence of Opioid receptors; mu & delta (Rattus norvegicus) (P33535 whole entry, looked up): as the sequence (P33535 whole entry) above

Each structure is given as a SMILES string. Residues, ends and D or L forms follow the SMILES beside them.

Sequence of Delta-type opioid receptor (P33533 whole entry): as the sequence (P33533 whole entry, looked up) above

Regarding `NC(=O)[C@H](Cc1c(F)c(F)c(F)c(F)c1F)NC(=O)[C@H](Cc1ccccc1)NC(=O)[C@@H]1CCCN1C(=O)[C@@H](N)Cc1ccc(O)cc1`, the values for the IC50 (in test [1]; on Mu-type opioid receptor) were 8.04 µM and 0.00274 µM, respectively. The Ratio IC50 in test [2] amounted to 1000.
For `NC(=O)[C@H](Cc1ccccc1)NC(=O)[C@H](Cc1c(F)c(F)c(F)c(F)c1F)NC(=O)[C@@H]1CCCN1C(=O)[C@@H](N)Cc1ccc(O)cc1`, the IC50 in test [1] worked out at 11.7 µM; at Mu-type opioid receptor, 0.0117 µM. Further, the Ratio IC50 in test [2] was 1000.
At Mu-type opioid receptor, `C[C@H](NC(=O)[C@@H]1CCCN1C(=O)[C@@H](N)Cc1ccc(O)cc1)C(=O)N[C@@H](Cc1ccccc1)C(N)=O` (H-YPAF-NH2) registered an IC50 of 3.81 µM.
Still for that read-out and setting: then `C[C@H](NC(=O)[C@H](Cc1ccccc1)NC(=O)[C@@H]1CCCN1C(=O)[C@@H](N)Cc1ccc(O)cc1)C(N)=O` (H-YPFA-NH2), with 0.0854 µM.
For `NC(=O)[C@H](Cc1c[nH]cn1)NC(=O)[C@H](Cc1ccccc1)NC(=O)[C@@H]1CCCN1C(=O)[C@@H](N)Cc1ccc(O)cc1` (H-YPFH-NH2), the results for the IC50 (in test [1]; at Mu-type opioid receptor) were greater than 1000 µM and 0.138 µM, respectively.
`NCCCC[C@H](NC(=O)[C@H](Cc1ccccc1)NC(=O)[C@@H]1CCCN1C(=O)[C@@H](N)Cc1ccc(O)cc1)C(N)=O` (H-YPFK-NH2) registered an IC50 on Mu-type opioid receptor of 0.408 µM.
With `CC(C)C[C@H](NC(=O)[C@H](Cc1ccccc1)NC(=O)[C@@H]1CCCN1C(=O)[C@@H](N)Cc1ccc(O)cc1)C(N)=O` (H-YPFL-NH2), the IC50 in test [1] was greater than 1000 µM; at Mu-type opioid receptor, 0.062 µM.
For `CC(C)[C@H](NC(=O)[C@H](Cc1ccccc1)NC(=O)[C@@H]1CCCN1C(=O)[C@@H](N)Cc1ccc(O)cc1)C(N)=O` (H-YPFV-NH2) the same measures were greater than 1000 µM and 0.0765 µM.
The matching figures for `NC(=O)[C@H](Cc1c[nH]c2ccccc12)NC(=O)[C@H](Cc1ccccc1)NC(=O)[C@@H]1CCCN1C(=O)[C@@H](N)Cc1ccc(O)cc1` (H-YPFW-NH2): greater than 1000 µM and 0.0871 µM.
Regarding `NC(=O)[C@H](Cc1ccc(O)cc1)NC(=O)[C@H](Cc1ccccc1)NC(=O)[C@@H]1CCCN1C(=O)[C@@H](N)Cc1ccc(O)cc1` (H-YPFY-NH2), the IC50 in test [1] turned out to be 54.5 µM; on Mu-type opioid receptor, 0.0622 µM. Moreover, the Ratio IC50 in test [2] was found to be 5.2.
Take `NC(=O)[C@H](Cc1ccccc1)NC(=O)[C@H](Cc1c[nH]cn1)NC(=O)[C@@H]1CCCN1C(=O)[C@@H](N)Cc1ccc(O)cc1` (H-YPHF-NH2): the IC50 is greater than 1000 µM in test [1] and 4.49 µM at Mu-type opioid receptor.
`NCCCC[C@H](NC(=O)[C@@H]1CCCN1C(=O)[C@@H](N)Cc1ccc(O)cc1)C(=O)N[C@@H](Cc1ccccc1)C(N)=O` (H-YPKF-NH2) had an IC50 at Mu-type opioid receptor greater than 1000 µM.
Turning to `CC(C)C[C@H](NC(=O)[C@@H]1CCCN1C(=O)[C@@H](N)Cc1ccc(O)cc1)C(=O)N[C@@H](Cc1ccccc1)C(N)=O` (H-YPLF-NH2), the IC50 in test [1] is greater than 1000 µM; at Mu-type opioid receptor, 0.926 µM.
`CC(C)[C@H](NC(=O)[C@@H]1CCCN1C(=O)[C@@H](N)Cc1ccc(O)cc1)C(=O)N[C@@H](Cc1ccccc1)C(N)=O` (H-YPVF-NH2): the figures for the IC50 (in test [1]; at Mu-type opioid receptor) were greater than 1000 µM and 2.65 µM, respectively.
For the molecule `NC(=O)[C@H](Cc1ccccc1)NC(=O)[C@H](Cc1ccc(O)cc1)NC(=O)[C@@H]1CCCN1C(=O)[C@@H](N)Cc1ccc(O)cc1` (H-YPYF-NH2), the results for the IC50 (in test [1]; at Mu-type opioid receptor) were 5.72 µM and 1.1 µM, respectively. Further, in test [2], the Ratio IC50 worked out at 5.2.
The matching figures for `NC(=O)[C@H](CC1CCCCC1)NC(=O)[C@H](Cc1ccccc1)NC(=O)[C@@H]1CCCN1C(=O)[C@@H](N)Cc1ccc(O)cc1` (HELM PEPTIDE1{Y.P.F.[Cha].[am]}$$$$V2.0): 11.4 µM, 0.917 µM and 21.3.
For the molecule `CCCC[C@H](NC(=O)[C@H](Cc1ccccc1)NC(=O)[C@@H]1CCCN1C(=O)[C@@H](N)Cc1ccc(O)cc1)C(N)=O` (HELM PEPTIDE1{Y.P.F.[Nle].[am]}$$$$V2.0), the IC50 in test [1] is greater than 1000 µM; at Mu-type opioid receptor it was 0.0339 µM.
With `NC(=O)[C@H](Cc1ccccc1)NC(=O)[C@H](CC1CCCCC1)NC(=O)[C@@H]1CCCN1C(=O)[C@@H](N)Cc1ccc(O)cc1` (HELM PEPTIDE1{Y.P.[Cha].F.[am]}$$$$V2.0), the IC50 in test [1] came to 3.15 µM; on Mu-type opioid receptor it was 0.148 µM. Moreover, the Ratio IC50 in test [2] was determined as 21.3.
For `CCCC[C@H](NC(=O)[C@@H]1CCCN1C(=O)[C@@H](N)Cc1ccc(O)cc1)C(=O)N[C@@H](Cc1ccccc1)C(N)=O` (HELM PEPTIDE1{Y.P.[Nle].F.[am]}$$$$V2.0) the same measures were 15.2 µM, 0.23 µM and 66.1.
`C[C@@H](NC(=O)[C@@H](N)Cc1ccc(O)cc1)C(=O)NCC(=O)N(C)[C@@H](Cc1ccccc1)C(=O)NCCO` [DAMGO] had an IC50 in test [1] of 0.727 µM.

A word on the IC50: it is the concentration needed to halve the response being measured. A low value points to greater potency.

Values taken from ChEMBL document CHEMBL1147940, “Differential receptor binding characteristics of consecutive phenylalanines in micro-opioid specific peptide ligand endomorphin-2” (Bioorg Med Chem, 2007).
